These results are taken from ChEMBL document CHEMBL4414559, “Proanthocyanidin Dimers and Trimers from Vitis vinifera Provide Diverse Structural Motifs for the Evaluation of Dentin Biomodification” (J Nat Prod, 2019).

Activity calls are given as the source filed them. The calls are words filed in the database; no cut-off is given here.

In series [1] the test system is Dentine. Nature of the series: Induction of elasticity in human molar dentin at 3.5 mg after 1 hr by flexural assay. The series is classed as functional, tissue-based. In outline: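 Read-out is modulus of elasticity (MPa), measured mechanically on the dentin. This avoids colorimetric, fluorescence or UV detection.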
The nature of series [2]: Stability in human molar dentin at 3.5 mg after 1 hr by flexural assay. The class given is ADME, tissue-based, Dentine. The settings on record: in vitro.
The subject of series [3] is Dentine. Nature of the series: Induction of modification in human molar dentin assessed as sum of percentage of apparent modulus elasticity and percentage of collagen remaining after […] at 3.5 mg. The class given is functional, tissue-based.
Series [4] has as its system Dentine. Nature of the series: Induction of elasticity in human molar dentin assessed as fold change at 3.5 mg after 1 hr by flexural assay relative to untreated control. The class given is functional.
The next series relates to Hathewaya histolytica. The series is described as follows: Inhibition of Clostridium histolyticum collagenase-induced degradation of human molar dentin assessed as reduction in at 3.5 mg after 1 hr followed by collagenase treatment and measured after 24 hrs relative to control. In outline: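 Resistance to proteolytic biodegradation is measured gravimetrically as percent mass gain or loss of the dentin. This avoids colorimetric, fluorescence or UV detection.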

In the case of `Oc1cc(O)c2c(c1)O[C@H](c1ccc(O)c(O)c1)[C@H](O)[C@H]2c1c(O)cc(O)c2c1O[C@@H](c1ccc(O)c(O)c1)[C@H](O)C2`, the result in the series with Dentine [1] was inactive. The Stability result in series [2] was “Stable”.

On to `Oc1cc(O)c2c(c1)O[C@@H](c1ccc(O)c(O)c1)[C@H](O)[C@H]2c1c(O)cc(O)c2c1O[C@H](c1ccc(O)c(O)c1)[C@@H](O)C2`, for which the outcome with Dentine [3] was Active. In addition, in the series on Dentine [1], the outcome was inactive. The Stability entry in series [2] was “Stable”.

Regarding `Oc1cc(O)c2c(c1)O[C@H](c1ccc(O)c(O)c1)[C@H](O)[C@H]2c1c(O)cc(O)c2c1O[C@H](c1ccc(O)c(O)c1)[C@H](O)C2` [PROCYANIDIN B2], in the series with Dentine [3], the outcome was Active. Also, the result with Dentine [1] was inactive. Also, the Stability result in series [2] was “Stable”.

With `Oc1cc(O)c2c(c1)O[C@H](c1ccc(O)c(O)c1)[C@H](O)[C@H]2c1c(O)cc(O)c2c1O[C@H](c1ccc(O)c(O)c1)[C@H](O)[C@H]2c1c(O)cc(O)c2c1O[C@H](c1ccc(O)c(O)c1)[C@@H](O)C2`, in the series with Dentine [4], the “fold change (FC)” value was 5. For the same molecule, in the series with Hathewaya histolytica, the inhibition (usually the percentage by which the read-out fell short of the control) was 70 to 80%. In the series with Dentine [3], the result was Active. Further, the Stability entry in series [2] is “Stable”.

In the case of `Oc1cc(O)c2c(c1)O[C@H](c1ccc(O)c(O)c1)[C@H](O)[C@H]2c1c(O)cc(O)c2c1O[C@H](c1ccc(O)c(O)c1)[C@@H](O)C2` [PROCYANIDIN B1], the outcome with Dentine [1] was inactive. Moreover, in series [2], the Stability result is given as “Stable”.

Turning to `Oc1cc(O)c2c(c1)O[C@H](c1ccc(O)c(O)c1)[C@H](O)[C@H]2c1c(O)cc(O)c2c1O[C@H](c1ccc(O)c(O)c1)[C@H](O)[C@H]2c1c(O)cc(O)c2c1O[C@@H](c1ccc(O)c(O)c1)[C@H](O)C2`, the “fold change (FC)” value with Dentine [4] is 5.5. Also, the inhibition with Hathewaya histolytica lay within 70 to 80%. Also, the result in the series with Dentine [3] was Active. In addition, in series [2], the Stability entry is given as “Stable”.

Turning to `Oc1cc(O)c2c(c1)O[C@@H](c1ccc(O)c(O)c1)[C@H](O)[C@H]2c1c(O)cc(O)c2c1O[C@H](c1ccc(O)c(O)c1)[C@H](O)C2`, the outcome in the series on Dentine [3] was Active. Besides, the outcome with Dentine [1] was inactive. In addition, in series [2], the Stability result is “Stable”.

As for `Oc1cc(O)c2c(c1)O[C@H](c1ccc(O)c(O)c1)[C@@H](O)[C@@H]2c1c(O)cc(O)c2c1O[C@H](c1ccc(O)c(O)c1)[C@@H](O)C2`, in the series on Dentine [1], the outcome was inactive. Moreover, the Stability entry in series [2] is “Stable”.

With `Oc1cc(O)c2c(c1)O[C@H](c1ccc(O)c(O)c1)[C@H](O)[C@H]2c1c(O)cc(O)c2c1O[C@@H](c1ccc(O)c(O)c1)[C@@H](O)C2`, the outcome with Dentine [3] was Active. Moreover, the outcome in the series with Dentine [1] was inactive. In addition, the Stability result in series [2] is on record as “Stable”.
